Data as given in article PMC10187672 (RNA, 2023).
Several values for one entry are separate records, joined by “and”; a condition that tells them apart may be missing. Equal values may be shown once.

How the values were obtained:
[1] = test system: 4A1^F163L/4A2^− eHAP1 cells; assay: RT-qPCR of FF-4.04 and FF-4.06 reporter mRNA; assay type: cell-based; conditions: 5 h exposure, normalized to GAPDH, relative to DMSO
Outline: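 Cells were nucleofected with the PTC-containing or control FLuc-β-globin reporter and selected as a pool in G418 (1.6 mg/mL). They were seeded at 250,000/well and exposed to compound for 5 h. After TRIzol extraction and oligo(dT) cDNA synthesis, EvaGreen qPCR used β-globin (HBB) primers. Values were normalized to GAPDH and expressed relative to DMSO.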

[2] = test system: TCR-β minigene mRNA (NMD) in HeLa cells; assay: NMD assay, RT-qPCR of TCR-β minigene mRNA in PTC− and PTC+ HeLa cells; assay type: cell-based; conditions: for TCR-β mRNA levels in PTC+ cells / TCR-β mRNA levels in PTC− cells: normalized to β-actin; for TCR-β mRNA levels in PTC− cells: PTC− HeLa cells
Outline: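 HeLa cells carrying a TCR-β minigene with or without a PTC were seeded at 100,000/well and exposed to compound across a concentration series for 1 h or 5 h. Total RNA was TRIzol-extracted, and 500 ng was reverse-transcribed with oligo(dT) primer. EvaGreen qPCR followed, with TCR-β normalized to β-actin. n = 3 ± SD.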

[3] = test system: SC35 mRNA in 4A1^F163L/4A2^− eHAP1 cells; assay: RT-qPCR of endogenous SC35 and HPRT mRNA; assay type: cell-based; conditions: 5 h exposure, normalized to β-actin
Outline: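 Cells were seeded at 250,000/well and given a concentration series of compound for 5 h. Total RNA was TRIzol-extracted, and 500 ng was reverse-transcribed with oligo(dT) primer. EvaGreen qPCR measured SC35 and HPRT, normalized to β-actin and expressed as fold change versus DMSO.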

[4] = test system: Krebs-2 translation extracts; assay: In vitro translation of FF/HCV/Ren bicistronic reporter mRNAs; assay type: biochemical; conditions: Krebs-2 extracts, 1 h at 30°C
Outline: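 Reporter mRNAs were used at 10 ng/µL final. FLuc and RLuc activities were read by luminometry, and RLU were normalized to DMSO vehicle controls.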

[5] = target: T1, eIF4A3 (Homo sapiens, UniProt P38919); assay: FP dissociation of preformed protein•ATP•RNA•compound complexes; assay type: binding; conditions: 10 µM compound, 1 mM ATP, 1000-fold molar excess unlabeled poly r(AG)8 RNA
Outline: (§1)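 Recombinant His6-tagged human protein was expressed in E. coli BL21(DE3) and Ni-NTA purified. Complexes were preformed for 30 min at RT in the dark in FP buffer (HEPES-NaOH pH 8, 0.1% DMSO) with 1.5 µM protein, 10 nM FAM-poly r(AG)8 and 1 mM ATP. DMSO reactions used 25 µM protein. After adding 10 µM unlabeled RNA, FP was read every 10 sec. Half-life came from a one-phase exponential decay fit (Y0 = 1, plateau = 0).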

[6] = test system: 4A1^F163L/4A2^− eHAP1 cells; assay: Luciferase NMD reporter assay; assay type: cell-based; conditions: 6 h exposure
Outline: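 Cells were transfected at 75% confluency with an FLuc-β-globin plasmid (PTC-containing or control, with or without an upstream HCV IRES) plus an HCV-IRES RLuc plasmid. The next day they were reseeded and left to recover for 24 h, then given compound for 6 h. Cells were lysed and both luciferases read by luminometry. n = 3 ± SD.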

[7] = target: T2, eIF4A1 (Homo sapiens, UniProt P60842); assay: FP dissociation of preformed protein•ATP•RNA•compound complexes; assay type: binding; conditions: 10 µM compound, 1 mM ATP, 1000-fold molar excess unlabeled poly r(AG)8 RNA
Outline: as §1

[8] = target: T1, eIF4A3; assay: Fluorescence polarization; assay type: binding; conditions: 10 µM compound, 1 mM AMPPNP
[9] = test system: HeLa cells harboring a (TCR)-β minigene; assay: [35S]-Methionine labeling of de novo protein synthesis; assay type: cell-based; conditions: 1 h exposure, labeling last 15 min
Outline: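 PTC+ minigene HeLa cells were seeded at 50,000/well and treated with compound for 1 h the next day, with [35S]-Met/Cys added for the final 15 min. Cells were washed and lysed in RIPA buffer, and lysates were spotted on paper and TCA-precipitated. Radioactivity was measured by scintillation counting and normalized to total protein. n = 3 ± SD.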

[10] = target: T2, eIF4A1; assay: Fluorescence polarization; assay type: binding; conditions: 10 µM compound, 1 mM AMPPNP

T2 sequence (P60842 whole entry, species assumed): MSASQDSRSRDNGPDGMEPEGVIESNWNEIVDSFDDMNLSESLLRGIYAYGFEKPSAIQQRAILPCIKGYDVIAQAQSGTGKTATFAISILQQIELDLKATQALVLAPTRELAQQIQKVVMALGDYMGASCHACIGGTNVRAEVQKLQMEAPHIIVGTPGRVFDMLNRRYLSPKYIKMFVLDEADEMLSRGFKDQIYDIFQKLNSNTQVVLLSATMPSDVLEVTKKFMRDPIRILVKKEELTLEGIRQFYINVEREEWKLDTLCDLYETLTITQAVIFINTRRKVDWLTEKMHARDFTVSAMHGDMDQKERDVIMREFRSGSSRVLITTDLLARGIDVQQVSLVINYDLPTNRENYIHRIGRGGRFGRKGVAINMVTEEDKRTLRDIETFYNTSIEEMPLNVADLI
T1 sequence (P38919 whole entry, species assumed): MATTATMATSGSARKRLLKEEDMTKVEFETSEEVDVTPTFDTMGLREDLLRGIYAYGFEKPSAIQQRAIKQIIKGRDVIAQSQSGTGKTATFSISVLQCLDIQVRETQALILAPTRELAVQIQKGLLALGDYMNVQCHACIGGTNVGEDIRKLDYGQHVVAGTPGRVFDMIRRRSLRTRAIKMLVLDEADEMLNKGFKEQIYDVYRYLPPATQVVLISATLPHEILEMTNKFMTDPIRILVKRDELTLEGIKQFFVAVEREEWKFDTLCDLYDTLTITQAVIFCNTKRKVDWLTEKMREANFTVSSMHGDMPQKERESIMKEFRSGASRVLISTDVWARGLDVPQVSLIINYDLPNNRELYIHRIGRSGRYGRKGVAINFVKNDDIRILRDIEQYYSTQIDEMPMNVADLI

SMILES	FF-4.06 (NMD reporter) mRNA levels [1]	TCR-β mRNA levels in PTC+ cells ([2]; PTC+ HeLa cells, 5 h exposure)	TCR-β mRNA levels in PTC− cells ([2]; 5 h exposure)	HPRT mRNA levels [3]	SC35 mRNA levels relative to DMSO controls [3]	Translational response of all three reporters (AG, UC, NMD 5′ leaders) [4]	Fitted half-life T(1/2) of eIF4A3•ATP•RNA•compound complex [5]	Luc expression from FF-4.04 or FF-4.06 reporters ([6]; 300 nM, both reporters)	RLuc expression from internal HCV/Ren control [6]	Expression of HCV/FF-4.04 and HCV/FF-4.06 reporters ([6]; titration range tested)	Fitted half-life T(1/2) of eIF4A1•ATP•RNA•compound complex [7]	Clamping of eIF4A3 to poly r(AG)8 RNA (ΔmP relative to DMSO) [8]	35S-Met incorporation into proteins (translation) [9]	Effect on TCR-β minigene mRNA levels ([2]; PTC+ HeLa cells, 1 µM compound for 1 h)	Translational response of reporter mRNA with polypurine ([AG]10) 5′ leader [4]	Clamping of eIF4A1 to poly r(AG)8 RNA (ΔmP relative to DMSO) [10]	Increase of PTC+ mRNA levels ([2]; PTC+ HeLa cells, 1 h exposure, highest concentration tested (200 nM))	Increase of PTC+ mRNA levels ([2]; PTC+ HeLa cells, 5 h exposure)
C[C@@H]1C[C@@H]([C@H](O)CC2CC(=O)NC(=O)C2)C(=O)[C@@H](C)C1 [CHX, cycloheximide]	increased	significantly increased	no impact	not increased	significant increase	equally responsive												
CONC(=O)[C@H]1[C@@H](O)[C@@]2(O)c3c(OC)cc(OC)cc3O[C@@]2(c2ccc(OC)cc2)[C@@H]1c1ccccc1 [CR-1-31B]	increased only in the presence of CHX	substantial stabilization		not increased	did not significantly change		0.4 ± 0.0067 h	approximately twofold	No change	neither reporter showed a change in expression	0.833 ± 0.005 h	able to induce clamping	translation was blocked	no significant effect	conferred CR-1-31B responsiveness			
CC(/C=C/C(C)=C/[C@@H]1Cc2nc(cs2)[C@@H](C)C[C@@H](N)CC(=O)O[C@@H](C)C/C(C)=C/C=C\C(=O)O1)=C\CN(C)C [PatA, pateamine A]		Stabilization of TCR-β mRNA	but not PTC− cells	not increased	significant increase	equally inhibited all reporters	3.05 h and 3.05 ± 0.02 h				1.83 h and 1.83 ± 0.0233 h	clamping was observed	translation was blocked			clamping was observed	approximately threefold	10 fold
COc1ccc([C@@]23Oc4cc(OC)cc(OC)c4[C@]2(O)[C@H](O)[C@H](C(=O)N(C)C)[C@H]3c2ccccc2)cc1 [RocA]												able to induce clamping						
COC(=O)[C@H]1[C@@H](O)[C@@]2(O)c3c(OC)cc(O[C@@H]4O[C@@H]([C@H](O)CO)CO[C@H]4OC)cc3O[C@@]2(c2ccc(OC)cc2)[C@@H]1c1ccccc1 [silvestrol]												able to induce clamping						
